According to ChEMBL document CHEMBL1629434, “Cholesterol-based α-phenyl-N-tert-butyl nitrone derivatives as antioxidants against light-induced retinal degeneration” (Bioorg Med Chem Lett, 2010):
Activity calls are given as the source filed them. The calls are words filed in the database; no cut-off is given here.

Tests used:
[1] = Half life in albino rat retina; type: ADME, tissue-based
Rattus norvegicus [2] = organism: Rattus norvegicus; assay: Protection against light-induced photoreceptor degradation in albino rat retina exposed to 12 hrs dark and 12 hrs light assessed as reduction in ONL thickness on superior side at 9 mM, intravitreally after 24 hrs; type: functional, organism-based
In short: (§1)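 Albino rats got a 2 µL intravitreal injection 18 h before 24 h exposure to bright fluorescent light. Compounds insoluble in PBS 1× at 1 mM were given in DMSO 2%; PBS-soluble ones were given in PBS 1×. Untreated-unexposed and DMSO 2% groups served as controls.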

Rattus norvegicus [3] = organism: Rattus norvegicus; assay: Protection against light-induced photoreceptor degradation in albino rat retina exposed to 12 hrs dark and 12 hrs light assessed as reduction in ONL thickness on inferior side at 9 mM, intravitreally after 24 hrs; type: functional, organism-based; in short: as §1
Rattus norvegicus [4] = organism: Rattus norvegicus; assay: Protection against light-induced photoreceptor degradation in albino rat retina exposed to 12 hrs dark and 12 hrs light assessed as reduction in ONL thickness at 1 mM, intravitreally after 24 hrs; type: functional, organism-based; in short: as §1
[5] = Solubility of the compound at 1 mM in PBS; type: physicochemical; conditions: buffer, 1000 µM
[6] = Solubility of the compound at 1 mM in 2% DMSO; type: physicochemical; conditions: 1000 µM
Rattus norvegicus [7] = organism: Rattus norvegicus; assay: Protection against light-induced photoreceptor degradation in albino rat retina exposed to bright fluorescent light assessed as reduction in ONL thickness on superior side at 1 mM, intravitreally after 24 hrs; type: functional, organism-based; in short: as §1

half-life [1] [h]	Activity (Rattus norvegicus [2])	Activity (Rattus norvegicus [3])	Activity (Rattus norvegicus [4])	solubility [5]	solubility [6]	Activity (Rattus norvegicus [7])	SMILES
2	Active	Active	inactive				CC(C)(C)/[N+]([O-])=C/c1ccccc1
				Insoluble	soluble	inactive	CC(C)CCC[C@@H](C)[C@H]1CC[C@H]2[C@@H]3CC=C4C[C@@H](OCCC(=O)NCC(C)(C)/[N+]([O-])=C/c5ccc(CNC(=O)[C@@H](O)[C@H](O)[C@H](O[C@@H]6O[C@H](CO)[C@H](O)[C@H](O)[C@H]6O)[C@@H](O)CO)cc5)CC[C@]4(C)[C@H]3CC[C@]12C
				Insoluble	soluble	Active	CC(C)CCC[C@@H](C)[C@H]1CC[C@H]2[C@@H]3CC=C4C[C@@H](OCCC(=O)NCc5ccc(/C=[N+](\[O-])C(C)(C)CNC(=O)[C@@H](O)[C@H](O)[C@H](O[C@@H]6O[C@H](CO)[C@H](O)[C@H](O)[C@H]6O)[C@@H](O)CO)cc5)CC[C@]4(C)[C@H]3CC[C@]12C
